# Source: PubChem BioAssay
# The list is not random: actives were taken first. Their share in the collection is about 4%.
# MDM2 E3 inh = MDM2-luciferase reporter signal enhancers, primary screen, MDM2 E3 ligase inhibitor project, cell-based, luminescence, 1536-well; E3 ubiquitin-protein ligase Mdm2 (Homo sapiens), Q00987; cell-based MDM2 ubiquitination luciferase reporter, 2 h; 0 = plate control, 100 = twice control, blank-subtracted; signal enhancement, % at 5 µM; hit rate 0.11% among 210,000; AID 1230, 2008;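 active = signal enhancement of 30% or more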;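 note: luminescence tracks abundance of the self-degrading MDM2-luciferase fusion protein; higher signal means inhibition of MDM2 E3 ligase activity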
# Target sequence (Q00987 whole entry, looked up, the tested form may be a part): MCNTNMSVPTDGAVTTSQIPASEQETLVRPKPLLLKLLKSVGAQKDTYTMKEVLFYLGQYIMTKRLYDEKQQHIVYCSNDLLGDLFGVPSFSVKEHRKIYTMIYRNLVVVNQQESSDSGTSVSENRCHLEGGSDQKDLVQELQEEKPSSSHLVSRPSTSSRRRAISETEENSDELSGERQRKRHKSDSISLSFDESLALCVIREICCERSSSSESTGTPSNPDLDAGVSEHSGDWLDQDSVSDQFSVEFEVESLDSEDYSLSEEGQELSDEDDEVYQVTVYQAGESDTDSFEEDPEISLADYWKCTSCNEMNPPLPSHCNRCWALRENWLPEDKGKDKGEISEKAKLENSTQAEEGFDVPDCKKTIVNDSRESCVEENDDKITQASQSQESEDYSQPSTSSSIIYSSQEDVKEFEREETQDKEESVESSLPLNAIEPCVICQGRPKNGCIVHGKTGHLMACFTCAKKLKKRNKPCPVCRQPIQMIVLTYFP
#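 Material: Stable MDM2–luciferase fusion reporter cells | Amount: 2000 cells seeded into each well | Dosing: One concentration, 5 µM, with 0.2% DMSO | Incubation: 4 h cell settling then 2 h compound exposure, 37 °C | Measured by: Luciferase luminescence | Read-out basis: % enhancement relative to plate controls after blank subtraction | Benchmarks: Control and blank well means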
# Hsp70 activator = Hsp70 transcriptional activators, primary screen, cell-based, HeLa, Hsp70 promoter luciferase, luminescence, 10 µM. HeLa Hsp70 promoter luciferase reporter; scaled: vehicle 0, proteasome-inhibitor control 100%. activation, % at 10 µM. hit rate 0.04% among 200,000. AID 1203, 2008;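 active = activation above the mean across all tested compounds plus 3 SD, cutoff set per campaign, cut at about 5.5% in these data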
# S1P3 antagonist = S1P3 receptor antagonists, primary screen, cell-based; AID 485, 2006; hit rate 0.27% among 170,000; Sphingosine 1-phosphate receptor 3 (Homo sapiens), Q99500; inhibition, % at 4.98 µM; CHO S1P3 NFAT-BLA reporter, FRET fluorescence, antagonist mode;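 active = inhibition above the plate cutoff, the mean inhibition of test wells on that plate plus 3 SD, cut at about 28% in these data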;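 note: cells challenged with S1P at its EC80 of 0.8 µM; blue over green emission ratio from cleaved BLA substrate after 4 h stimulation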
# CHOP inh = inhibitors of CHOP promoter induction, primary screen, cell-based, unfolded protein response, luciferase reporter; CHO-K1 CHOP-promoter luciferase, tunicamycin-induced, 15-18 h; inhibition, % at 10 µM; hit rate 3.8% among 220,000;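 active = compounds that reduced the stress-induced luciferase reporter signal by more than about 70% of percent inhibition, limit read from the data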
# Numbers stand for hits; - = inactive; . = not tested or not shown; ! = not confirmed by another sample.
SMILES,MDM2 E3 inh,Hsp70 activator,S1P3 antagonist,CHOP inh
COc1cccc(-n2nnnc2SCC(=O)N2CCCc3ccccc32)c1,-,-,-,70.2
O=C1CN(c2nc(-c3ccccc3)c3ccccc3n2)c2ccccc2N1,-,-,-,77
COc1cc(/C=C2/C(=N)N3C=CSC3=NC2=O)ccc1OCCOc1ccc(NC(C)=O)cc1,-,-,-,-
CC(C)NC(=S)N/N=C/c1ccc(C(C)(C)C)cc1,-,-,-,91
O=C(Nc1ccc(F)cc1)c1cnc(-c2ccccc2)nc1-c1ccccc1,-,-,.,81.2
Cc1ccc2cc3cc(C(=O)N4CCN(Cc5ccccc5)CC4)sc3nc2c1,-,-,.,74
CCCOc1ccc(CNC(=S)NCc2ccc(OC(C)C)cc2)cc1,-,-,-,82.1
COCCCNC(=O)C(=O)NC1CCCCC1C (stereo unspecified),-,-,-,-
CCN(CC)C(=O)CSc1nc2ccc(NC(=O)CSc3nccn3C)cc2s1,-,-,-,-
Nc1ccccc1Nc1cc(-c2ccccc2)nn1-c1cccc(Cl)c1,-,-,-,90
O=C(N/N=C\c1ccccn1)C1COc2cc3ccccc3cc2O1 (stereo unspecified),-,-,.,72
Cc1ccc(-c2csc3ncnc(-n4cnc5ccccc54)c23)cc1,-,-,-,-
C=CCn1c(-c2csc(-c3ccc(Cl)cc3)n2)n[nH]c1=S,-,-,.,72
O=c1c2[nH]c3ccccc3c2ncn1CCN1CCNCC1,-,-,-,89.4
O=C(Nc1nnc(-c2ccc3c(c2)OCCO3)o1)c1ccc(Cc2ccccc2)cc1,-,-,-,97
COc1ccc(CCNC(=O)CCS(=O)(=O)c2cccc3nsnc23)cc1OC,-,-,.,78
O=C1C=C(Nc2ccccc2)C(=O)c2ccccc21,-,-,-,-
Cc1ccc(/C=N/N2CCN(Cc3ccccc3)CC2)o1,-,-,.,-
Cc1ccc(CC(=O)N2CCN(C(=O)c3ccco3)CC2)cc1,-,-,-,-
Cc1ccc(C(=O)O/N=C(\N)c2ccccc2)c(Cl)c1,-,.,-,72
CC12C=CC3(CN(Cc4ccccc4)C(=O)C3C1C(=O)NC1CC1)O2 (stereo unspecified),-,-,.,-
Cc1ccc(S(=O)(=O)N2CC=C(C(=O)NC3CC3)CC2)cc1,-,.,-,-
Cc1ccc(-c2nc3ncccc3o2)cc1NC(=O)c1cc2ccccc2o1,-,-,-,70.3
CCOC(=O)c1cc(NC(=O)N(CC)CC)c(C)nc1C,-,-,.,-
Cc1c(NC2=CC(=O)CC(C)(C)C2)ccc([N+](=O)[O-])c1C,-,-,-,85.0
SMILES,MDM2 E3 inh,Hsp70 activator,S1P3 antagonist,CHOP inh
CCc1ccc(C(=O)c2cncc(Br)c2)cc1,-,-,.,74
O=C(NC1=NCCS1)C1COc2ccccc2O1 (stereo unspecified),-,-,-,76
O=C(CNCCc1ccccc1)N1CCc2ccccc2C1,-,-,-,-
COC(=O)c1ccc(COc2ccc(/C=C(\C#N)c3nc4ccccc4[nH]3)cc2OC)o1,-,-,.,-
Brc1ccc2ncnc(NCc3ccccc3)c2c1,-,-,.,87
O=[N+]([O-])c1ccc(-c2ccc(/C=N/c3c(-c4ccco4)nc4ccccn34)o2)c(Cl)c1,-,-,.,79
O=C(Nc1ccc(-n2ccc(C(F)(F)F)n2)cc1)Nc1cccc(Cl)c1,-,.,-,-
O=C1C2C3C=CC(C4CC34)C2C(=O)N1/N=C/c1ccc(-c2ccc(F)cc2[N+](=O)[O-])o1 (stereo unspecified),-,-,.,-
N#Cc1c(SCC(N)=O)nc(-c2ccccc2)c2c1CCCC2,-,-,-,-
CCOc1ccccc1NC(=O)C1=C(C)NC(=S)NC1c1cccs1 (stereo unspecified),-,-,-,-
COc1ccc(CCN(C(=O)c2ccccc2)C2=CC3CCC(C2)N3C)cc1OC (stereo unspecified),-,-,85,-
CCn1c(=O)c2cc(C(=O)N3CCCC3)sc2c2ccccc21,-,-,57,-
COc1ccc(C(=O)/C=C/C(=O)N(CC(=O)NC2CCCCC2)Cc2ccccc2)c(O)c1,-,-,-,108
O=C1NC(=Nc2ccc(Cl)cc2)SC1Cc1cc(Cl)ccc1Cl (stereo unspecified),-,-,-,71
COc1ccc(/C=N/NC(=S)Nc2cccc(C(=O)O)c2)cc1OC,-,-,-,-
CCC(=O)Nc1ccc(C(=O)OCc2ccc(Cl)c(Cl)c2)cc1,-,-,-,89
COc1ccc(S(=O)(=O)/N=C2/C=CC(=O)C(C)=C2C)cc1,-,-,.,81.8
COc1cccc(C2CC(=O)Nc3cc4c(cc32)CCC4)c1 (stereo unspecified),-,-,-,-
CCn1ncc(Br)c1C(=O)Nc1ccn(C23CC4CC(CC(C4)C2)C3)n1,-,-,-,-
Cc1ccc(-c2nc(SCC(N)=O)c(C#N)c3c2CCCC3)cc1,-,-,.,83.2
Cc1ccc(SCc2cc(=O)[nH]c(N3CCN(Cc4ccc5c(c4)OCO5)CC3)n2)cc1,-,-,-,75
CC1(C)CC(=O)C(/C=N/c2ncccc2C(=O)O)=C(O)C1,-,-,.,77.7
COc1ccc2c(c1)-c1c(sn(-c3ccccc3)c1=S)C(C)(C)N2,-,-,-,70.0
Cc1ccc2oc(-c3ccc(NC(=O)c4ccc5c(c4)OCO5)cc3)nc2c1,-,-,-,-
Cc1nc(SCC(=O)Nc2ccccc2C(F)(F)F)c(C#N)c(C)c1CC(=O)c1ccc(Br)cc1,-,-,.,88
SMILES,MDM2 E3 inh,Hsp70 activator,S1P3 antagonist,CHOP inh
O=C(CCN1CCOCC1)c1ccc(Cl)cc1,-,-,-,-
c1ccc(-c2csc(Nc3ccc4c(c3)OCCO4)n2)cc1,-,-,.,90
COc1ccc(C2CC(c3cccs3)=NN2C(=O)COC(=O)C2CCCCC2)cc1OC (stereo unspecified),-,-,-,-
COc1cccc(Nc2ncnc3ccccc23)c1,-,-,.,-
Cc1cccc(CN(CC(=O)N/N=C/c2cccs2)S(=O)(=O)c2ccc(Cl)cc2)c1,-,-,.,78
CCc1ccc(NC(=O)COc2ccc(/C=C(/C#N)c3nc4ccccc4[nH]3)cc2OC)cc1,-,-,-,87
Cn1c(-c2ccco2)n[nH]c1=S,-,-,-,-
CCOc1cc(/C=C2\SC(=O)N(CC(=O)Nc3ccccc3F)C2=O)cc([N+](=O)[O-])c1O,-,-,-,93
O=C(N/N=C\c1ccccn1)C1c2ccccc2Oc2ccccc21,-,-,-,-
